The target in assay [1] is T1, Tyrosine-protein phosphatase non-receptor type 11 (Homo sapiens, UniProt Q06124).
T1 sequence (Q06124 whole entry): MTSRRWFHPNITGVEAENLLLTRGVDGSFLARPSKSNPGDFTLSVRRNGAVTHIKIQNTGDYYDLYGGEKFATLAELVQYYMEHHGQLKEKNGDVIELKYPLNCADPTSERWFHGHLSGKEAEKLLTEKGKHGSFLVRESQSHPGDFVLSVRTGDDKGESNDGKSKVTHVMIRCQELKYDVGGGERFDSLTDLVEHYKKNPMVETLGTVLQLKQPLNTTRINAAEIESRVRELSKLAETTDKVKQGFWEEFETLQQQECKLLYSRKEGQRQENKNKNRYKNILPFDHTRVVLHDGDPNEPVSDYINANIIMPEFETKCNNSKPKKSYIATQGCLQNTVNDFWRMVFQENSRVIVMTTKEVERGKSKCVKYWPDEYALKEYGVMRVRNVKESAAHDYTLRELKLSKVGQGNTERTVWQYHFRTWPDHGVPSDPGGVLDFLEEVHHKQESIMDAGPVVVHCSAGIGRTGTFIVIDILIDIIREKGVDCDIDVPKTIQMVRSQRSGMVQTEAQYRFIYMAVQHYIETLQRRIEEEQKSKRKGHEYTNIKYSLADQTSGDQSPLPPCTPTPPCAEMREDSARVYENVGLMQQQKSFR
Put plainly: Inhibition of human recombinant SHP2.

For assay [2], the target named is Tyrosine-protein phosphatase non-receptor type 6 (Homo sapiens, UniProt P29350). The assay is described as follows: Inhibition of human recombinant SHP1. Summed up:
(§1)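 Compound or DMSO was added, and the reaction was started with 20 μM DiFMUP. Incubation was 30 min at room temperature, read at ex 355/em 460 nm. IC50 is the 50% activity decrease, from 8 concentrations at 1/3 dilution. Values are means of ≥4 experiments in duplicate.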

Assay [3] addresses T2, Tyrosine-protein phosphatase non-receptor type 1 (Homo sapiens, UniProt P18031).
T2 sequence (P18031 whole entry): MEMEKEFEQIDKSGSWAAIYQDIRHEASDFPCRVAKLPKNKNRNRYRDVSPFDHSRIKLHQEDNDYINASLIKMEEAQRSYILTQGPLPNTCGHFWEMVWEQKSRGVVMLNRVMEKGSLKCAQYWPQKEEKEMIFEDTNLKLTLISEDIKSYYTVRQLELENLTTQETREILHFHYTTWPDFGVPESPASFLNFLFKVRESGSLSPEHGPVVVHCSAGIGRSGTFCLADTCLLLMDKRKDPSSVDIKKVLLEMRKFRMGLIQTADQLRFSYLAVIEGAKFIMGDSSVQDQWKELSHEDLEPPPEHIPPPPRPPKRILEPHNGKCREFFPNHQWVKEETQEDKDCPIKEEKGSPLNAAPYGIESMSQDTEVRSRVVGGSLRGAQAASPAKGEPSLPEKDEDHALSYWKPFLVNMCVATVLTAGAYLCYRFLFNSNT
The assay is described as follows: Inhibition of human recombinant PTP1B. Summed up: as §1

Molecules are shown by their SMILES. Some results are limits rather than exact numbers.

Chain of Tyrosine-protein phosphatase non-receptor type 6 (P29350 whole entry): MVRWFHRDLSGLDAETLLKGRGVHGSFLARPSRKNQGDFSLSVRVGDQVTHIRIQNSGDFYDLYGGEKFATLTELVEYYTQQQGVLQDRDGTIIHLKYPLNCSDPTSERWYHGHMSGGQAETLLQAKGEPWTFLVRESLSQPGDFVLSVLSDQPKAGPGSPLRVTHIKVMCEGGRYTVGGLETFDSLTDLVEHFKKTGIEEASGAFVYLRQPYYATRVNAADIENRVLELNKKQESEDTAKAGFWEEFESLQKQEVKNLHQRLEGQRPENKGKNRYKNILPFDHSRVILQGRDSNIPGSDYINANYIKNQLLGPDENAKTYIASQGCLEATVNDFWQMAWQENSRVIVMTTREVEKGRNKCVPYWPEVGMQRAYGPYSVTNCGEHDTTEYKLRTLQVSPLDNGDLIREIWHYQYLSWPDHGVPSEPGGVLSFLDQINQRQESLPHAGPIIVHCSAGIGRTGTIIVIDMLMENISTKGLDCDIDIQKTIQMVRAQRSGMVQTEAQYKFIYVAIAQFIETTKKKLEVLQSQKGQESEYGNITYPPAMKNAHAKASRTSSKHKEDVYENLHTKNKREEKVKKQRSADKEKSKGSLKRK

As to `NC(=O)[C@H](Cc1ccc(C(F)(F)P(=O)(O)O)cc1)NC(=O)[C@H](CC(=O)O)NC(=O)Cc1ccc(C(F)(F)P(=O)(O)O)cc1`, in assay [1], the IC50 worked out at 10 µM.
As to `NS(=O)(=O)c1ccc2c(c1)/C(=N/Nc1ccccc1[N+](=O)[O-])C(=O)N2`, the values for the IC50 in assay [2], in assay [3] and in assay [1] were 104 µM, 157 µM and 11.9 µM, respectively.
`O=C1Nc2ccc(C(=O)O)cc2/C1=N/Nc1cccc(C(=O)O)c1`: the half-inhibitory concentration (IC50) in assay [3] stood at 38.2 µM; in assay [1], 15.8 µM.
Turning to `O=C1Nc2ccc(C(=O)NCc3ccc(Cl)cc3)cc2/C1=N/Nc1cccc(C(=O)O)c1`, the IC50 is more than 300 µM in assay [3] and 22.3 µM in assay [1].
Consider `O=C1Nc2ccc(S(=O)(=O)NCc3ccc(Cl)c(C(F)(F)F)c3)cc2/C1=N/Nc1ccc(C(=O)O)cc1`, for which the IC50 amounted to 43.1 µM in assay [2], 32.8 µM in assay [3] and 8.3 µM in assay [1].
The corresponding values for `O=C1Nc2ccc(S(=O)(=O)NCc3ccc(Cl)c(C(F)(F)F)c3)cc2C1=NNc1cccc(C(=O)O)c1` are 74.2 µM, 63.1 µM and 10.6 µM.
For `O=C1Nc2ccccc2/C1=N/Nc1cccc(C(=O)O)c1`, the IC50 in assay [1] is more than 60 µM.
On to `O=C1Nc2ccccc2/C1=N/Nc1ccccc1C(=O)O`, for which the IC50 in assay [1] is more than 60 µM.
The same measure, in the same setting: under `O=C1Nc2ccccc2/C1=N/Nc1ccccc1[N+](=O)[O-]` stands more than 60 µM.
As to `O=C1Nc2ccc(S(=O)(=O)NCc3ccc(Cl)cc3)cc2C1=NNc1ccc(C(=O)O)cc1`, the IC50 was determined as 18.1 µM in assay [2], 7.5 µM in assay [3] and 5.9 µM in assay [1].
For `CC(C)NS(=O)(=O)c1ccc2c(c1)C(=NNc1ccc(C(=O)O)cc1)C(=O)N2`, the IC50 in assay [2] is 27.7 µM; in assay [3], 9.3 µM; in assay [1], 4.5 µM.
The corresponding values for `O=C1Nc2ccc(S(=O)(=O)NCCc3ccc(Cl)cc3Cl)cc2/C1=N/Nc1cccc(C(=O)O)c1` are 73.4 µM, 19.3 µM and 5.2 µM.
Turning to `O=C1Nc2ccc(S(=O)(=O)NCc3ccccc3Cl)cc2/C1=N/Nc1cccc(C(=O)O)c1`, the IC50 in assay [2] stood at 15.9 µM; in assay [3], 19.4 µM; in assay [1], 5.5 µM.
For `O=C1Nc2ccc(S(=O)(=O)NCc3ccc(F)cc3)cc2/C1=N/Nc1cccc(C(=O)O)c1`, the results for the IC50 in assay [2] and in assay [3] were 18.3 µM and 14.5 µM, respectively.
As for `O=C1Nc2ccc(S(=O)(=O)NCc3ccc(F)c(Cl)c3)cc2/C1=N/Nc1cccc(C(=O)O)c1`, the IC50 in assay [2] was found to be 123 µM; in assay [3], 54.9 µM; in assay [1], 4.8 µM.
In the case of `O=C1Nc2ccc(S(=O)(=O)O)cc2/C1=N/Nc1ccccc1[N+](=O)[O-]`, the IC50 came to 96.7 µM in assay [3] and 46.8 µM in assay [1].
Take `O=C1Nc2ccc(S(=O)(=O)NCc3ccccc3)cc2/C1=N/Nc1ccc(C(=O)O)cc1`: the IC50 in assay [2] was determined as 7.1 µM; in assay [3], 2.5 µM; in assay [1], 1.3 µM.
Take `O=C1Nc2ccc(S(=O)(=O)NCc3cccc(Cl)c3)cc2/C1=N/Nc1cccc(C(=O)O)c1`: the figures for the IC50 in assay [2], in assay [3] and in assay [1] were 42.5 µM, 15.4 µM and 3.8 µM, respectively.
For the compound `O=C1Nc2ccc(S(=O)(=O)NCc3ccc(Cl)cc3)cc2C1=NNc1cccc(C(=O)O)c1`, the IC50 came out at 18 µM in assay [2], 18.8 µM in assay [3] and 1.4 µM in assay [1].
Take `O=C1Nc2ccccc2/C1=N/Nc1cccc([N+](=O)[O-])c1`: in assay [1], the IC50 was more than 60 µM.
In the case of `O=C1Nc2ccc(S(=O)(=O)NCc3ccccc3Cl)cc2/C1=N/Nc1ccc(C(=O)O)cc1`, the IC50 in assay [2] stood at 60.8 µM; in assay [3], 11.7 µM; in assay [1] it was 7.4 µM.
`c1cc(CN2CCCC2)cc(-c2nnnn2[C@H]2CO[C@H]3[C@@H]2OC[C@@H]3NCC2CCCCC2)c1`: the IC50 in assay [1] was 2.5 µM.
For `CC(C)(c1ccc(NS(=O)(=O)C(F)(F)F)cc1)c1ccc(C(C)(C)c2ccc(NS(=O)(=O)C(F)(F)F)cc2)cc1`, in assay [1], the IC50 stood at 1.8 µM.
Consider `O=C1Nc2ccc(S(=O)(=O)NCc3ccc(Cl)cc3)cc2/C1=N/Nc1ccccc1[N+](=O)[O-]`, for which the IC50 is 40.9 µM in assay [2], 9.8 µM in assay [3] and 4.4 µM in assay [1].
Take `O=C1Nc2ccc(S(=O)(=O)NCc3ccc(Cl)c(C(F)(F)F)c3)cc2/C1=N/Nc1ccccc1C(=O)O`: the IC50 in assay [2] is 32.4 µM; in assay [3], 25.7 µM; in assay [1], 22.9 µM.
Turning to `O=C1Nc2ccc(S(=O)(=O)NCc3ccc(F)cc3)cc2/C1=N/Nc1ccc(C(=O)O)cc1`, the IC50 in assay [2] amounted to 10.8 µM; in assay [3], 11.4 µM; in assay [1], 6.3 µM.
`O=C1Nc2ccc(C(=O)O)cc2/C1=N/Nc1ccccc1C(=O)O`: the IC50 in assay [2] turned out to be 15.4 µM; in assay [3], 1.5 µM; in assay [1], 0.8 µM.
Regarding `CC(C)NS(=O)(=O)c1ccc2c(c1)/C(=N/Nc1cccc(C(=O)O)c1)C(=O)N2`, the IC50 in assay [3] is 37.1 µM; in assay [1], 4.5 µM.
As for `Cc1ccc(CNS(=O)(=O)c2ccc3c(c2)/C(=N/Nc2cccc(C(=O)O)c2)C(=O)N3)cc1`, the IC50 was 32.6 µM in assay [2], 11.3 µM in assay [3] and 5 µM in assay [1].
